Experimental data as given in ChEMBL document CHEMBL4627259, “Discovery of LY3325656: A GPR142 agonist suitable for clinical testing in human” (Bioorg Med Chem Lett, 2020).
Activity calls are given as the source filed them. The rule behind the calls is not given here.

Columns and labels:
[1] = molecular target: T1, Probable G-protein coupled receptor 142 (Homo sapiens, UniProt Q7Z601); assay: Agonist activity at human GPR142 receptor expressed in HEK293 cells assessed as accumulation of inositol phosphate incubated for 1 hr followed by IP1-d2 addition by HTRF assay; format: functional, cell-based
T1 sequence (Q7Z601 whole entry): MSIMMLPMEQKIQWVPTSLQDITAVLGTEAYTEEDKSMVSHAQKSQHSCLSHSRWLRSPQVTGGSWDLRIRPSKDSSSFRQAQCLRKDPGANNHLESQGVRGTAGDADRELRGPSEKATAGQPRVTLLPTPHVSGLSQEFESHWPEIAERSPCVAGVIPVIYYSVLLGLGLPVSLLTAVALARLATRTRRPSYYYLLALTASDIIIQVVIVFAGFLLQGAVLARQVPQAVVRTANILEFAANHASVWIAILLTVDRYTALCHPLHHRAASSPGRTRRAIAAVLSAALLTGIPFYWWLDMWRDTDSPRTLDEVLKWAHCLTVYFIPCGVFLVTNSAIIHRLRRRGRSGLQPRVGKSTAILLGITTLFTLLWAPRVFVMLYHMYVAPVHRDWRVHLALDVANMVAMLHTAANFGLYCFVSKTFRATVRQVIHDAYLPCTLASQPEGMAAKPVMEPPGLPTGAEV
Outline: (§1)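 HEK293 cells stably expressing human GPR142 (DMEM, 10% FBS, 800 ug/mL G418, 37 °C, 5% CO2), seeded 5000 cells/well and left 18 h to attach. Compounds added at 30 uM to 1 nM, 1 h incubation in HBSS (+Ca, +Mg), 0.1% BSA, 50 mM LiCl, 20 mM HEPES pH 7.2. IP-1 HTRF read-out: IP1-d2 then cryptate, 1 h at 25 °C, 665/620 nm ratio converted via IP-1 standard curve; EC50 by 4-parameter logistic fit.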

[2] = molecular target: T2, Probable G-protein coupled receptor 142 (Homo sapiens) (UniProt Q7Z601); assay: Agonist activity at human GPR142 receptor expressed in HEK293 cells assessed as accumulation of inositol phosphate at 30 uM to 1 nM incubated for 1 hr followed by IP1-d2 addition by HTRF assay relative to control; format: functional, cell-based; outline: as §1
T2 sequence (whole entry): T1 sequence (Q7Z601 whole entry)

[3] = Drug metabolism in mouse microsomes assessed as drug turnover at 20 uM measured after 30 mins by LCMS analysis; format: ADME, Microsome; details: read-out: Drug metabolism
Outline: (§2)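 High-throughput microsomal stability: compound at 20 uM incubated with mouse, rat, dog or human liver microsomes at 37 °C; percent parent remaining measured after 30 min and reported as % turnover.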

[4] = Drug metabolism in rat microsomes assessed as drug turnover at 20 uM measured after 30 mins by LCMS analysis; format: ADME, Microsome; details: read-out: Drug metabolism; outline: as §2
[5] = Drug metabolism in dog microsomes assessed as drug turnover at 20 uM measured after 30 mins by LCMS analysis; format: ADME, Canis lupus familiaris, Microsome; details: read-out: Drug metabolism; outline: as §2
[6] = Drug metabolism in human microsomes assessed as drug turnover at 20 uM measured after 30 mins by LCMS analysis; format: ADME, Microsome; details: read-out: Drug metabolism; outline: as §2
[7] = Clearance in rat at 1 mg/kg, iv or 10 mg/kg, po; format: ADME, organism-based; details: in vivo
[8] = Volume of distribution at steady state in rat at 1 mg/kg, iv or 10 mg/kg, po; format: ADME, organism-based; details: in vivo, read-out: Vdss
[9] = Oral bioavailability in rat at 10 mg/kg; format: ADME, organism-based; details: in vivo
[10] = Clearance in dog at 1 mg/kg, iv or 5 mg/kg, po; format: ADME, organism-based, Canis lupus familiaris; details: in vivo
[11] = Volume of distribution at steady state in dog at 1 mg/kg, iv or 5 mg/kg, po; format: ADME, organism-based, Canis lupus familiaris; details: in vivo, read-out: Vdss
[12] = Oral bioavailability in dog at 5 mg/kg; format: ADME, organism-based, Canis lupus familiaris; details: in vivo
CYP3A4 = CYP3A4 (Homo sapiens, UniProt P08684); assay: Inhibition of CYP3A4 (unknown origin) at 10 uM relative to control; format: ADME
CYP2C9 = CYP2C9 (Homo sapiens, UniProt P11712); assay: Inhibition of CYP2C9 (unknown origin) at 10 uM relative to control; format: ADME
CYP2D6 = CYP2D6 (Homo sapiens, UniProt P10635); assay: Inhibition of CYP2D6 (unknown origin) at 10 uM relative to control; format: ADME
Mus musculus [13] = assay: Hypoglycemic activity in po dosed lean C57BL/6J mouse assessed as reduction in glucose level administered 30 mins prior to glucose challenge measured for 60 mins by IPGTT; format: functional, organism-based
Outline: (§3)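 IPGTT in male C57BL/6 mice, lean or diet-induced obese; compound given orally 30 min before intraperitoneal glucose load; blood glucose followed over time. Mean ± SEM, n=5 per group, compared with vehicle (p<0.05, 0.01, 0.001).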

Mus musculus [14] = assay: Hypoglycemic activity in diet-induced obese C57BL/6J mouse assessed as reduction in glucose level at 15 mg/kg, po administered 30 mins prior to glucose challenge measured for 120 mins by IPGTT; format: functional, organism-based; outline: as §3
Mus musculus [15] = assay: Hypoglycemic activity in diet-induced obese C57BL/6J mouse assessed as increase in plasma insulin secretion at 10 mg/kg, po administered 30 mins prior to glucose challenge measured after 15 mins by IPGTT; format: functional, organism-based; details: 15 mg/kg, in the assay text read “15 mg/kg” for “10 mg/kg”
Outline: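 IPGTT in male diet-induced obese mice; compound given orally 30 min before intraperitoneal glucose; plasma insulin measured. Mean ± SEM, n=5 per group, versus vehicle.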

Mus musculus [16] = assay: Hypoglycemic activity in diet-induced obese C57BL/6J mouse assessed as reduction in glucose level at 15 mg/kg, po co-administered with 5 mg/kg DPP-4 inhibitor, sitagliptin 30 mins prior to glucose challenge measured after 120 mins by IPGTT; format: functional, organism-based; outline: as §3
Mus musculus [17] = assay: Hypoglycemic activity in diet-induced obese C57BL/6J mouse assessed as increase in insulin secretion at 15 mg/kg, po co-administered with 5 mg/kg DPP-4 inhibitor, sitagliptin 30 mins prior to glucose challenge measured after 15 mins by IPGTT; format: functional, organism-based
[18] = Dissociation constant, pKa of compound; format: physicochemical
[19] = Fractional renal clearance in dog at 1 mg/kg, iv or 5 mg/kg, po; format: ADME, organism-based, Canis lupus familiaris; details: in vivo
Mus musculus [20] = assay: Hypoglycemic activity in lean C57BL/6J mouse assessed as reduction in glucose level at 0.01 mg/kg, po administered 30 mins prior to glucose challenge measured for 60 mins by IPGTT; format: functional; outline: as §3
Mus musculus [21] = assay: Hypoglycemic activity in lean C57BL/6J mouse assessed as reduction in glucose level at 0.03 mg/kg, po administered 30 mins prior to glucose challenge measured for 60 mins by IPGTT; format: functional; outline: as §3
Mus musculus [22] = assay: Hypoglycemic activity in lean C57BL/6J mouse assessed as reduction in glucose level at 0.1 mg/kg, po administered 30 mins prior to glucose challenge measured for 60 mins by IPGTT; format: functional; outline: as §3
Mus musculus [23] = assay: Hypoglycemic activity in lean C57BL/6J mouse assessed as reduction in glucose level at 0.3 mg/kg, po administered 30 mins prior to glucose challenge measured for 60 mins by IPGTT; format: functional; outline: as §3
Mus musculus [24] = assay: Hypoglycemic activity in lean C57BL/6J mouse assessed as reduction in glucose level at 1 mg/kg, po administered 30 mins prior to glucose challenge measured for 60 mins by IPGTT; format: functional; outline: as §3
Mus musculus [25] = assay: Hypoglycemic activity in lean C57BL/6J mouse assessed as reduction in glucose level at 10 mg/kg, po administered 30 mins prior to glucose challenge measured for 60 mins by IPGTT; format: functional; outline: as §3
[26] = Hypoglycemic activity in mouse pancreatic islets assessed as increase in glucose-dependent insulin secretion at 10 uM relative to control; format: functional, Pancreatic islet
Outline: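 Isolated mouse pancreatic islets; glucose-dependent insulin secretion measured at 2.8 mM and 11.1 mM glucose with compound at 10 uM.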

[27] = Solubility of compound at pH 2 to 7.5; format: physicochemical; details: buffer
[28] = Permeability of compound; format: ADME; details: not told
[29] = Toxicity in rat assessed as NOAEL administered as repeated dose for 1 month; details: in vivo
[30] = Toxicity in dog assessed as NOAEL administered as repeated dose for 1 month; parameters: species or system Canis lupus familiaris; details: in vivo
Cytochrome P450 3A4 = Cytochrome P450 3A4 (Homo sapiens, UniProt P08684); assay: Induction of CYP3A4 (unknown origin) at 10 uM; format: ADME
Cytochrome P450 2C9 = Cytochrome P450 2C9 (Homo sapiens, UniProt P11712); assay: Induction of CYP2C9 (unknown origin) at 10 uM; format: ADME
Cytochrome P450 2D6 = Cytochrome P450 2D6 (Homo sapiens, UniProt P10635); assay: Induction of CYP2D6 (unknown origin) at 10 uM; format: ADME
Chain of Cytochrome P450 2D6 (P10635 whole entry): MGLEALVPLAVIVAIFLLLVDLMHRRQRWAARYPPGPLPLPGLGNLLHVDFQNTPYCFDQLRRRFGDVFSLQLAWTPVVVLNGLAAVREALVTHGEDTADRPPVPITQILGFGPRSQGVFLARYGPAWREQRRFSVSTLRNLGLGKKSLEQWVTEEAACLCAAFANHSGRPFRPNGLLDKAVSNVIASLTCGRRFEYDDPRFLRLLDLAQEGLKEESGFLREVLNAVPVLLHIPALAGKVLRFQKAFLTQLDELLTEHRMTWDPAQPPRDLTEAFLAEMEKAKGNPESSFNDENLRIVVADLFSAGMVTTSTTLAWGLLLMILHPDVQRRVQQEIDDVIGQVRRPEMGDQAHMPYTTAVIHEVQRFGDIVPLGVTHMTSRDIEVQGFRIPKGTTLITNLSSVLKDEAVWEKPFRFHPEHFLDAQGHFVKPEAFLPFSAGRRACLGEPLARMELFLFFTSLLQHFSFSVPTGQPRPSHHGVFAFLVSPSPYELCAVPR

Chain of CYP2C9 (P11712 whole entry): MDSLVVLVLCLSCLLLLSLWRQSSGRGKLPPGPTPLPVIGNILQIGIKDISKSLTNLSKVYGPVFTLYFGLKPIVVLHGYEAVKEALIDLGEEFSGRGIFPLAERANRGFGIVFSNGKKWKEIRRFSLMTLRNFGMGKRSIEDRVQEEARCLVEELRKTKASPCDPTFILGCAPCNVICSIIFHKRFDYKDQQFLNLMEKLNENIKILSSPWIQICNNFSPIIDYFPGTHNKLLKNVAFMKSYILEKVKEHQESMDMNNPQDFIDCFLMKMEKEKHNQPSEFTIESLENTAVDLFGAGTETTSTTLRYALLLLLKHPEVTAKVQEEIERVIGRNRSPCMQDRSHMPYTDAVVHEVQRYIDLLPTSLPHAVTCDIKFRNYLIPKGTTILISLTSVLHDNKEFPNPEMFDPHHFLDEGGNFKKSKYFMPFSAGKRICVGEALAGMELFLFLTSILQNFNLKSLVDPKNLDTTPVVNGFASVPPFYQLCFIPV
Chain of CYP3A4 (P08684 whole entry): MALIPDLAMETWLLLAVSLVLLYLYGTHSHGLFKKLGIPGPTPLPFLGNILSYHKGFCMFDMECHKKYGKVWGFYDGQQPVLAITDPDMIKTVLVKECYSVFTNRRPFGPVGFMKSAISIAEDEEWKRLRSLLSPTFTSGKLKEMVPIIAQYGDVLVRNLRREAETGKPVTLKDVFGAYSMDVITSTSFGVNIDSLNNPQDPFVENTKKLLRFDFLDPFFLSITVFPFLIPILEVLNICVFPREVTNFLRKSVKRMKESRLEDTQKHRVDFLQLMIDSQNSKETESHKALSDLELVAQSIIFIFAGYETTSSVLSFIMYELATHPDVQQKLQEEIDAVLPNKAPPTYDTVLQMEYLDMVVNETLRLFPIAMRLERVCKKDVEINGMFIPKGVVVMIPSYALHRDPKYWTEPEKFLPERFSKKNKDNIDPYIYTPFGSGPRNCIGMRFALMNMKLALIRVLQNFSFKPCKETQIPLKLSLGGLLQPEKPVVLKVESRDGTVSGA
Chain of CYP2D6 (P10635 whole entry): as the sequence (P10635 whole entry) above
Chain of Cytochrome P450 2C9 (P11712 whole entry): as the sequence (P11712 whole entry) above
Chain of Cytochrome P450 3A4 (P08684 whole entry): as the sequence (P08684 whole entry) above

Cc1ncn(C)c1NC(=O)[C@H]1CCC[C@@H](N(C)C(=O)c2cccc(C(F)(F)F)c2)C1
EC50 [1]: 30 nM
Emax [2]: 104%
metabolised at 0.5 h, 20 µM [3]: 89%
metabolised at 0.5 h, 20 µM [4]: 41%
metabolised at 0.5 h, 20 µM [5]: 28%
metabolised at 0.5 h, 20 µM [6]: 32%
clearance [7]: 49.6 mL/min/kg
Vd [8]: 1.3 L/kg
bioavailability [9]: 28%
clearance [10]: 17.6 mL/min/kg
Vd [11]: 1.2 L/kg
bioavailability [12]: 66%
inhibition at 10 µM (CYP3A4): 6.1%
inhibition at 10 µM (CYP2C9): 14%
inhibition at 10 µM (CYP2D6): 0%
Activity (Mus musculus [13]): Dose-dependent effect
Activity (Mus musculus [14]): Active
Activity (Mus musculus [15]): Active
Activity (Mus musculus [16]): Active
Activity (Mus musculus [17]): Active
pKa [18]: 6.9
CL [19]: 20%
inhibition in vivo at 0.01 mg/kg (Mus musculus [20]): 9%
inhibition in vivo at 0.03 mg/kg (Mus musculus [21]): 11%
inhibition in vivo at 0.1 mg/kg (Mus musculus [22]): 12%
inhibition in vivo at 0.3 mg/kg (Mus musculus [23]): 27%
inhibition in vivo at 1 mg/kg (Mus musculus [24]): 34%
inhibition in vivo at 10 mg/kg (Mus musculus [25]): 47%
fold change (FC) [26]: 1.4

Cc1ncn(C)c1-c1nnc([C@@H]2C[C@H](N(C)C(=O)c3cccc(C(F)(F)F)c3)CCO2)[nH]1
EC50 [1]: 43 nM
metabolised at 0.5 h, 20 µM [3]: 22%
metabolised at 0.5 h, 20 µM [4]: 14%
metabolised at 0.5 h, 20 µM [5]: 13%
metabolised at 0.5 h, 20 µM [6]: 14%
clearance [7]: 22.1 mL/min/kg
Vd [8]: 1.1 L/kg
bioavailability [9]: 63%
clearance [10]: 8.4 mL/min/kg
Vd [11]: 1.3 L/kg
bioavailability [12]: 78%
inhibition at 10 µM (CYP3A4): 22%
inhibition at 10 µM (CYP2C9): 11%
inhibition at 10 µM (CYP2D6): 16%
solubility [27]: > 2000 µg/mL
Papp [28]: 13.5 ×10⁻⁶ cm/s
NOAEL at 1 month [29]: 200 mg/kg
NOAEL at 1 month [30]: 180 mg/kg
pKa [18]: 5.9
CL [19]: < 5%
Activity (Cytochrome P450 3A4): Not Active
Activity (Cytochrome P450 2C9): Not Active
Activity (Cytochrome P450 2D6): Not Active
